From ChEMBL document CHEMBL3259519, “Targeting triple-negative breast cancer cells with 6,7-bis(hydroxymethyl)-1H,3H-pyrrolo[1,2-c]thiazoles” (Eur J Med Chem, 2014)
pIC50: −log10 of the molar value. Activity calls are given as the source filed them. The calls are words filed in the database; no cut-off is given here.

Columns and labels:
HCC1954 [1] = assay: Antiproliferative activity against human HCC1954 cells expressing HER2 assessed as growth inhibition after 72 hrs by MTT assay; format: functional, cell-based; details: HCC1954, 72 h
Procedure, shortened: (§1)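 Cells were seeded at 2x10^4/well and left to attach overnight. Compounds in DMSO were diluted in medium and applied for 24, 48, 72 or 96 h. Cells were then PBS-washed and given 0.5 mg/mL MTT (pH 7.4) at 37 °C for 4 h. Formazan was dissolved in acid isopropanol. IC50 came from dose-response curves by exponential decay fitting (r2>0.9), with 95% CI.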

HCC1806 [2] = assay: Antiproliferative activity against ER, PR, HER2-deficient human HCC1806 cells as growth inhibition after 96 hrs by MTT assay; format: functional, cell-based; details: HCC1806, 96 h; procedure, shortened: as §1
HCC1954 [3] = assay: Antiproliferative activity against human HCC1954 cells expressing HER2 assessed as growth inhibition after 48 hrs by MTT assay; format: functional, cell-based; details: HCC1954, 48 h; procedure, shortened: as §1
HCC1954 [4] = assay: Antiproliferative activity against human HCC1954 cells expressing HER2 assessed as growth inhibition after 96 hrs by MTT assay; format: functional, cell-based; details: HCC1954, 96 h; procedure, shortened: as §1
HCC1806 [5] = assay: Antiproliferative activity against ER, PR, HER2-deficient human HCC1806 cells as growth inhibition after 48 hrs by MTT assay; format: functional, cell-based; details: HCC1806, 48 h; procedure, shortened: as §1
HCC1806 [6] = assay: Antiproliferative activity against ER, PR, HER2-deficient human HCC1806 cells as growth inhibition after 24 hrs by MTT assay; format: functional, cell-based; details: HCC1806, 24 h; procedure, shortened: as §1
HCC1954 [7] = assay: Antiproliferative activity against human HCC1954 cells expressing HER2 assessed as growth inhibition after 24 hrs by MTT assay; format: functional, cell-based; details: HCC1954, 24 h; procedure, shortened: as §1
HCC1806 [8] = assay: Antiproliferative activity against ER, PR, HER2-deficient human HCC1806 cells as growth inhibition after 72 hrs by MTT assay; format: functional, cell-based; details: HCC1806, 72 h; procedure, shortened: as §1
MCF7 [9] = assay: Antiproliferative activity against human MCF7 cells expressing ER and BRCA2 assessed as growth inhibition after 96 hrs by MTT assay; format: functional, cell-based; details: MCF7, 96 h; procedure, shortened: as §1
MCF7 [10] = assay: Antiproliferative activity against human MCF7 cells expressing ER and BRCA2 assessed as growth inhibition after 72 hrs by MTT assay; format: functional, cell-based; details: MCF7, 72 h; procedure, shortened: as §1
MCF7 [11] = assay: Antiproliferative activity against human MCF7 cells expressing ER and BRCA2 assessed as growth inhibition after 48 hrs by MTT assay; format: functional, cell-based; details: MCF7, 48 h; procedure, shortened: as §1
MCF7 [12] = assay: Antiproliferative activity against human MCF7 cells expressing ER and BRCA2 assessed as growth inhibition after 24 hrs by MTT assay; format: functional, cell-based; details: MCF7, 24 h; procedure, shortened: as §1
HCC1806 [13] = assay: Induction of DNA strand break in ER, PR, HER2-deficient human HCC1806 cells at IC50 after 48 hrs by alkaline comet assay; format: functional, cell-based
Procedure, shortened: (§2)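 5x10^5 cells got IC50 or 3x IC50 for 48 h (DMSO 0.1%); H2O2-treated cells served as positive control. Cells in 1% low-melt agarose went onto slides precoated with normal-melt agarose. Slides were lysed overnight in alkaline buffer (2.5 M NaCl, EDTA, Tris, DMSO, Triton X-100). Electrophoresis ran in 300 mM NaOH/1 mM EDTA (pH>13) at 25 V for 15 min. Slides were neutralized in Tris pH 7.4 and stained with 25 µg/mL ethidium bromide for fluorescence microscopy.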

MCF7 [14] = assay: Induction of apoptosis in human MCF7 cells expressing ER and BRCA2 assessed as increase of late apoptotic/nectrotic cells at IC50 after 48 hrs by Annexin V/propidium iodide staining-based flow cytometry relative to control; format: functional, cell-based
Procedure, shortened: (§3)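 2x10^6 cells were attached overnight, then given IC50 for 48 h (DMSO 0.1%). PBS-washed cells were stained with Annexin V-FITC and PI in binding buffer for 15 min at 4 °C in the dark. Flow cytometry used 488 nm excitation. Cells were gated as viable, apoptotic, late apoptotic/necrotic or necrotic, reported as mean ± SD (n≥5).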

HCC1806 [15] = assay: Induction of apoptosis in triple negative ER, PR, HER2-deficient human HCC1806 cells assessed as decrease of viable cells at IC50 after 48 hrs by Annexin V/propidium iodide staining-based flow cytometry relative to control; format: functional; procedure, shortened: as §3
MCF7 [16] = assay: Induction of apoptosis in human MCF7 cells expressing ER and BRCA2 assessed as decrease in viable cells at IC50 after 48 hrs by Annexin V/propidium iodide staining-based flow cytometry relative to control; format: functional; procedure, shortened: as §3
HCC1806 [17] = assay: Induction of DNA strand break in ER, PR, HER2-deficient human HCC1806 cells at 3 x IC50 after 48 hrs by alkaline comet assay; format: functional, cell-based; procedure, shortened: as §2
HCC1806 [18] = assay: Induction of apoptosis in triple negative ER, PR, HER2-deficient human HCC1806 cells assessed as increase of necrotic cells at IC50 after 48 hrs by Annexin V/propidium iodide staining-based flow cytometry relative to control; format: functional, cell-based; procedure, shortened: as §3
HCC1806 [19] = assay: Induction of apoptosis in triple negative ER, PR, HER2-deficient human HCC1806 cells assessed as increase of late apoptotic/nectrotic cells at IC50 after 48 hrs by Annexin V/propidium iodide staining-based flow cytometry relative to control; format: functional, cell-based; procedure, shortened: as §3
MCF7 [20] = assay: Induction of apoptosis in human MCF7 cells expressing ER and BRCA2 assessed as increase of necrotic cells at IC50 after 48 hrs by Annexin V/propidium iodide staining-based flow cytometry relative to control; format: functional, cell-based; procedure, shortened: as §3
HCC1806 [21] = assay: Cytotoxicity against ER, PR, HER2-deficient human HCC1806 cells as reduction of survival factor at IC50 incubated for 48 hrs measured after 12 days by crystal violet staining-based clonogenic assay; format: functional
HCC1806 [22] = assay: Cytotoxicity against ER, PR, HER2-deficient human HCC1806 cells as reduction of total protein content at IC50 incubated for 48 hrs by SRB assay relative to control; format: functional; set-up: scale not given: the % may be the effect or the level left
MCF7 [23] = assay: Cell cycle arrest in human MCF7 cells expressing ER and BRCA2 assessed as increase in accumulation at S phase at IC50 after 48 hrs by propidium staining-based FACS analysis; format: functional
Procedure, shortened: (§4)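 2x10^6 cells were attached overnight, then exposed to IC50 for 48 h (DMSO 0.1%). They were fixed in ice-cold 70% ethanol for 30 min in the dark, PBS-washed and stained with PI/RNase for 15 min at RT. Flow cytometry used 488 nm excitation and a 585/42 filter. Sub-G0, G0/G1, S and G2/M fractions were reported as mean ± SD (n≥5).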

MCF7 [24] = assay: Induction of DNA strand break in human MCF7 cells expressing ER and BRCA2 at IC50 after 48 hrs by alkaline comet assay; format: functional, cell-based; procedure, shortened: as §2
HCC1806 [25] = assay: Cell cycle arrest in ER, PR, HER2-deficient human HCC1806 cells as accumulation at S phase at IC50 after 48 hrs by propidium staining-based FACS analysis; format: functional; procedure, shortened: as §4
MCF7 [26] = assay: Cell cycle arrest in human MCF7 cells expressing ER and BRCA2 assessed as decrease in accumulation at G0/G1 phase at IC50 after 48 hrs by propidium staining-based FACS analysis; format: functional; procedure, shortened: as §4
HCC1806 [27] = assay: Cell cycle arrest in ER, PR, HER2-deficient human HCC1806 cells as accumulation at G2/M phase at IC50 after 48 hrs by propidium staining-based FACS analysis; format: functional; procedure, shortened: as §4
MCF7 [28] = assay: Induction of DNA strand break in human MCF7 cells expressing ER and BRCA2 at 3 x IC50 after 48 hrs by alkaline comet assay; format: functional, cell-based; procedure, shortened: as §2
HCC1806 [29] = assay: Cell cycle arrest in ER, PR, HER2-deficient human HCC1806 cells as blockade at G0/G1 phase at IC50 after 48 hrs by propidium staining-based FACS analysis; format: functional; procedure, shortened: as §4
MCF7 [30] = assay: Cytotoxicity against human MCF7 cells expressing ER and BRCA2 assessed as reduction of total protein content at IC50 after 48 hrs by SRB assay relative to control; format: functional; set-up: scale not given: the % may be the effect or the level left
MCF7 [31] = assay: Cytotoxicity against human MCF7 cells expressing ER and BRCA2 assessed as reduction of survival factor at IC50 incubated for 48 hrs measured after 12 days by crystal violet staining-based clonogenic assay; format: functional, cell-based
MCF7 [32] = assay: Cell cycle arrest in human MCF7 cells expressing ER and BRCA2 assessed as blockade at G2/M phase at IC50 after 48 hrs by propidium staining-based FACS analysis; format: functional; procedure, shortened: as §4

| pIC50 (HCC1954 [1]) | pIC50 (HCC1806 [2]) | pIC50 (HCC1954 [3]) | pIC50 (HCC1954 [4]) | pIC50 (HCC1806 [5]) | pIC50 (HCC1806 [6]) | pIC50 (HCC1954 [7]) | pIC50 (HCC1806 [8]) | Structure (SMILES) | other results |
| --- | --- | --- | --- | --- | --- | --- | --- | --- | --- |
| 4.83 | 4.54 | 4.25 | 4.93 | 4.20 | < 4.00 | < 4.00 | 4.11 | Cc1c(CO)c(CO)c2n1[C@H](c1ccccc1)SC2 |  |
| 4.25 | 4.67 | 4.16 | 4.47 | 4.38 | < 4.00 | 4.00 | 4.57 | Cc1c(CO)c(CO)c2n1[C@H](c1ccccc1)SC2(C)C | pIC50 (MCF7 [9]): < 4.00; pIC50 (MCF7 [10]): < 4.00; pIC50 (MCF7 [11]): < 4.00; pIC50 (MCF7 [12]): < 4.00 |
| 4.58 | 4.86 | 4.57 | 4.60 | 4.09 | < 4.00 | 4.01 | 4.29 | Cc1c(CO)c(CO)c2n1[C@@H](c1ccccc1)SC2 | Activity (HCC1806 [13]): Active; Activity (MCF7 [14]): Active; Activity (HCC1806 [15]): 60%; Activity (MCF7 [16]): 55%; Activity (HCC1806 [17]): Active; Activity (HCC1806 [18]): Active; Activity (HCC1806 [19]): Active; Activity (MCF7 [20]): Active; Activity (HCC1806 [21]): <2%; Activity (HCC1806 [22]): 50%; Activity (MCF7 [23]): Active; Activity (MCF7 [24]): Active; Activity (HCC1806 [25]): inactive; Activity (MCF7 [26]): Active; Activity (HCC1806 [27]): inactive; Activity (MCF7 [28]): Active; Activity (HCC1806 [29]): Active; Activity (MCF7 [30]): 50%; Activity (MCF7 [31]): Active; Activity (MCF7 [32]): Active |
